According to ChEMBL document CHEMBL1126205, “Novel spirosuccinimides with incorporated isoindolone and benzisothiazole 1,1-dioxide moieties as aldose reductase inhibitors and antihyperglycemic agents” (1992):
Activity calls are given as the source filed them. The rule behind the calls is not given here.

Assays:
Mus musculus = assay: Antihyperglycemic activity measured as percent decrease in mice plasma glucose at 100 mg/Kg/day; assay type: functional
Outline: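 Male db/db (C57BL/KsJ) mice, 4–6 per group, dosed at 100 mg/kg per day. Plasma glucose of the drug-treated group is expressed as percent decrease relative to a vehicle-treated control group. Values are mean ± SE, with p < 0.05 marked.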

[1] = target: Aldo-keto reductase family 1 member B1 (Bos taurus) (UniProt P16116); assay: NADPH-dependent inhibition of glyceraldehyde reduction by partially purified aldose reductase from bovine lens at 10e-5 M
Outline: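 Partially purified aldose reductase from bovine lens. Inhibition of NADPH-dependent glyceraldehyde reduction was measured at a single test concentration. Values are % inhibition of enzymatic activity, mean of two determinations.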

[2] = target: Aldo-keto reductase family 1 member B1 (Bos taurus) (UniProt P16116); assay: In vitro aldose reductase inhibitory activity measured by NADPH-dependent inhibition of glyceraldehyde reduction in a partially purified bovine lens preparation at 10E-6 M
Outline: (§1)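 Aldose reductase partially purified from bovine lens. Inhibition of NADPH-dependent glyceraldehyde reduction is measured at the single stated concentration and reported as percent inhibition, the mean of two determinations.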

[3] = target: Aldo-keto reductase family 1 member B1 (Bos taurus) (UniProt P16116); assay: In vitro aldose reductase inhibitory activity measured by NADPH-dependent inhibition of glyceraldehyde reduction in a partially purified bovine lens preparation at 10E-7 M; outline: as §1
Rattus norvegicus [4] = assay: In vivo galactitol inhibitory activity measured by its ability to inhibit galactitol accumulation in lens at 10 mg/Kg/day; assay type: functional; conditions: Lens of camera-type eye
Outline: (§2)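 Rats (n = 6) fed 20% galactose for 4 days, with compound given in the diet at the stated mg/kg per day. Galactitol accumulation in lens, sciatic nerve or diaphragm is scored as percent inhibition versus the non-treated group, as means of 3–8 drug-treated tissue samples. Dunnett's multiple comparison test applies; NS means p > 0.05.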

Rattus norvegicus [5] = assay: In vivo galactitol inhibitory activity measured by its ability to inhibit galactitol accumulation in diaphragm at 10 mg/Kg/day; assay type: functional; outline: as §2
Rattus norvegicus [6] = assay: In vivo galactitol inhibitory activity measured by its ability to inhibit galactitol accumulation in sciatic nerve at 10 mg/Kg/day; assay type: functional; conditions: Rattus norvegicus, Sciatic nerve
Outline: (§3)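 Rats (n = 6) fed 20% galactose for 4 days, with compound given in the diet at the stated daily dose. Galactitol accumulation was measured in lens, sciatic nerve and diaphragm, and % inhibition was taken versus the nontreated group. Means are from three to eight drug-treated tissue samples. Dunnett's multiple comparison test was applied, with p > 0.05 reported as not significant.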

Rattus norvegicus [7] = assay: In vivo galactitol inhibitory activity measured by its ability to inhibit galactitol accumulation in lens at 10 mg/Kg/day; NS=Not significant (% Inhibition); assay type: functional; conditions: Lens of camera-type eye; outline: as §2
Rattus norvegicus [8] = assay: In vivo galactitol inhibitory activity measured by its ability to inhibit galactitol accumulation in diaphragm at 6 mg/Kg/day; assay type: functional; outline: as §2
Rattus norvegicus [9] = assay: In vivo galactitol inhibitory activity measured by its ability to inhibit galactitol accumulation in lens at 6 mg/Kg/day; NS=Not significant (% Inhibition); assay type: functional, organism-based; conditions: Lens of camera-type eye; outline: as §2
Rattus norvegicus [10] = assay: In vivo galactitol inhibitory activity measured by its ability to inhibit galactitol accumulation in diaphragm at 3 mg/Kg/day; NS=Not significant (% Inhibition); assay type: functional, organism-based; outline: as §2
Rattus norvegicus [11] = assay: In vivo galactitol inhibitory activity measured by its ability to inhibit galactitol accumulation in lens at 3 mg/Kg/day; NS=Not significant (% Inhibition); assay type: functional, organism-based; conditions: Lens of camera-type eye; outline: as §2
Rattus norvegicus [12] = assay: In vivo galactitol inhibitory activity measured by its ability to inhibit galactitol accumulation in sciatic nerve at 6 mg/Kg/day; NS=Not significant (% Inhibition); assay type: functional, organism-based; outline: as §3
Rattus norvegicus [13] = assay: In vivo galactitol inhibitory activity measured by its ability to inhibit galactitol accumulation in sciatic nerve at 3 mg/Kg/day; NS=Not significant (% Inhibition); assay type: functional, organism-based; outline: as §3
Rattus norvegicus [14] = assay: In vivo galactitol inhibitory activity measured by its ability to inhibit galactitol accumulation in sciatic nerve at 10 mg/Kg/day; NS=Not significant (% Inhibition); assay type: functional, organism-based; outline: as §3

SMILES | Decrease (Mus musculus) [%] | inhibition [2] [%] | further results
O=C1CC2(C(=O)N1)c1ccccc1S(=O)(=O)N2Cc1ccc(F)cc1 (stereo not given) | <15 | – | –
O=C1CC2(C(=O)N1)c1ccccc1S(=O)(=O)N2CCc1ccc(Br)cc1 (stereo not given) | 25 | – | inhibition [1]: 0%
Nc1ccc(CN2C3(CC(=O)NC3=O)c3ccccc3S2(=O)=O)cc1 (stereo not given) | <15 | – | –
O=C1CC2(C(=O)N1)c1ccccc1S(=O)(=O)N2Cc1ccc(I)cc1 (stereo not given) | <15 | – | –
O=C1CC2(C(=O)N1)c1ccccc1S(=O)(=O)N2Cc1ccc(-c2ccccc2)cc1 (stereo not given) | <15 | 15 | inhibition [1]: 54%
Cc1cc(Br)ccc1CN1C2(CC(=O)NC2=O)c2ccccc2S1(=O)=O (stereo not given) | <15 | – | –
Cc1cc(CN2C3(CC(=O)NC3=O)c3ccccc3S2(=O)=O)ccc1Br (stereo not given) | <15 | – | –
O=C1CC2(C(=O)N1)c1ccccc1C(=O)N2Cc1ccc(I)cc1 (stereo not given) | <15 | – | –
O=C1CC2(C(=O)N1)C(=O)N(Cc1ccc(Br)cc1F)c1c(Cl)cccc12 (stereo not given) | <15 | 92 | inhibition [3]: 83%; inhibition in vivo at 10 mg/kg/day (Rattus norvegicus [4]): 36%; inhibition in vivo at 10 mg/kg/day (Rattus norvegicus [5]): 84%; inhibition in vivo at 10 mg/kg/day (Rattus norvegicus [6]): 86%
CC(=O)Nc1ccc(CN2C3(CC(=O)NC3=O)c3ccccc3S2(=O)=O)cc1 (stereo not given) | <15 | – | –
O=C1CC2(C(=O)N1)c1ccccc1S(=O)(=O)N2Cc1ccc2ccccc2c1Br (stereo not given) | <15 | 25 | inhibition [1]: 59%
CN1C(=O)c2cc(Br)ccc2C12CC(=O)NC2=O (stereo not given) | <15 | 71 | inhibition (Rattus norvegicus [7]): inactive; inhibition in vivo at 6 mg/kg/day (Rattus norvegicus [8]): 27%; inhibition (Rattus norvegicus [9]): inactive; inhibition (Rattus norvegicus [10]): inactive; inhibition [3]: 27%; inhibition (Rattus norvegicus [11]): inactive; inhibition in vivo at 10 mg/kg/day (Rattus norvegicus [5]): 39%; inhibition (Rattus norvegicus [12]): inactive; inhibition (Rattus norvegicus [13]): inactive; inhibition (Rattus norvegicus [14]): inactive
CCN1C2(CC(=O)NC2=O)c2ccccc2S1(=O)=O (stereo not given) | <15 | – | –
O=C1CC2(C(=O)N1)c1ccccc1S(=O)(=O)N2Cc1ccc(Br)cc1Cl (stereo not given) | <15 | – | –
CCC(CC)N1C2(CC(=O)NC2=O)c2ccccc2S1(=O)=O (stereo not given) | 31 | – | –
O=C1CC2(C(=O)N1)c1ccccc1C(=O)N2Cc1ccc(Br)cc1 (stereo not given) | <15 | – | –
O=C1CC2(C(=O)N1)c1ccccc1S(=O)(=O)N2c1ccc(Br)cc1 (stereo not given) | <15 | – | inhibition [1]: 0%
O=C1CC2(C(=O)N1)c1ccccc1C(=O)N2Cc1cccc(Br)c1 (stereo not given) | <15 | – | –
O=C1CC2(C(=O)N1)c1ccccc1S(=O)(=O)N2Cc1ccc(Br)cc1F (stereo not given) | 48 | 0 | inhibition [1]: 52%
CN1C(=O)c2ccc(Cl)cc2C12CC(=O)NC2=O (stereo in doubt; 32) | – | 80 | inhibition (Rattus norvegicus [9]): inactive; inhibition [3]: 37%
Cc1oc(-c2ccccc2)nc1CCN1C2(CC(=O)NC2=O)c2ccccc2S1(=O)=O (stereo not given) | <15 | – | –
CN1C(=O)c2cc3ccccc3cc2C12CC(=O)NC2=O (stereo not given) | <15 | 82 | inhibition [3]: 37%; inhibition in vivo at 10 mg/kg/day (Rattus norvegicus [4]): 14%; inhibition in vivo at 10 mg/kg/day (Rattus norvegicus [5]): 59%; inhibition in vivo at 10 mg/kg/day (Rattus norvegicus [6]): 47%
COc1ccc2c(c1)C(=O)N(C)C21CC(=O)NC1=O (stereo not given) | <15 | 56 | inhibition (Rattus norvegicus [10]): inactive; inhibition (Rattus norvegicus [11]): inactive; inhibition (Rattus norvegicus [13]): inactive
O=C1CC2(C(=O)N1)c1ccccc1S(=O)(=O)N2Cc1ccc([N+](=O)[O-])cc1 (stereo not given) | <15 | 0 | inhibition [1]: 37%
CN1C2(CC(=O)NC2=O)c2ccccc2S1(=O)=O (stereo not given) | <15 | 0 | inhibition [1]: 40%
Cc1oc(-c2ccccc2)nc1CCOc1ccc(N2C3(CC(=O)NC3=O)c3ccccc3S2(=O)=O)cc1 (stereo not given) | <15 | – | –
